# Experimental data published in PubChem BioAssay.
# Calls of active or inactive are those of the source.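 How the source made its calls, unless noted: active means fluorescence slope after compound addition differing from the mean of all tested samples at 99.7% confidence, mostly higher but some lower; inactive means the rest.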
# Key:
# [1] = inhibitors of TNFa-induced NFkB p65 translocation, primary screen, imaging, HUVEC, MLSMR starter and 10KST1 sets (AID 438;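 active means inhibition above 20% together with a positive visual image hit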;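 further: compound added about 3h40 before a 20 min TNFalpha stimulation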;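 on inhibition: signal is the nuclear over cytoplasmic p65 intensity ratio per well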); details: HUVEC TNFa-induced p65 nuclear translocation; cell count: measured here: nuclei count (cytotoxicity indicator), at 2.08 µM; inhibition: at 2 µM, stronger effect = higher value, 0% TNFa-plus-vehicle, 100% no-TNFa wells
# [2] = reduction of polyQ htt aggregates in cells – imaging, exon1htt(103Q)mCFP cells, high-content imaging, primary screen (AID 483;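 active means visual image review flags a hit and inhibition of aggregation exceeds 20%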;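 further: compound exposure lasted 3 days before fixation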;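 on nuclei count: percent of the per-plate median nuclei count of sample wells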); details: exon1htt(103Q)mCFP cell line, aggregate imaging, at 2 µM; inhibition of aggregation: stronger effect = higher value; nuclei count: measured here: cell count, toxicity
# [3] = endothelial E-selectin expression blockers – imaging, HUVEC, immunofluorescence, MLSMR starter and 10KST1 sets, primary screen (AID 487;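 active means visually confirmed hit in the image check and inhibition above 20%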;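 on inhibition: signal is fraction of cell area covered by stained E-selectin grains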;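 on nuclei count: 100% = median nuclei count of all wells on the same plate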); details: HUVEC TNFalpha-induced E-selectin immunofluorescence imaging, at 2 µM; inhibition: stronger effect = higher value; nuclei count: measured here: cell number, toxicity
# [4] = biological target: Voltage-gated potassium channel subunit beta-2 (Rattus norvegicus) (UniProt P62483); assay: inhibitors of rat Kvbeta2 reductase activity – biochemical, NADPH fluorescence, primary screen (AID 622;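 active means fluorescence slope higher than the sample average by over 3 SD, cut at about -0.22 in these data, passing the limit was not always enough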;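 further: slope of raw intensity against log time taken from 70 to 1610 s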); details: recombinant KvBeta, 4-cyanobenzaldehyde reduction, at 10 µM, stronger effect = higher value
# [5] = biological target: Voltage-gated potassium channel subunit beta-2 (Rattus norvegicus) (UniProt P62483); assay: enhancers of rat Kvbeta2 NADPH turnover – biochemical, NADPH fluorescence, primary screen (AID 623;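 active means NADPH fluorescence slope more negative than the mean of all samples by about 3 SD, 99.7% confidence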;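 further: fluorescence intensity change per second fitted from 20 to 320 s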); details: Recombinant KvBeta, NADPH fluorescence decrease slope, 10 min; at 10 µM; stronger effect = lower value
# [6] = biological target: Muscarinic acetylcholine receptor M4 (Homo sapiens) (UniProt P08173); assay: M4-linked GIRK flux change, two-sided – cell-based, HEK293 M4/GIRK, thallium flux, BTC-AM, M4 allosteric agonist project, primary screen (AID 625); details: at 10 µM, actives lie on both sides;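 further: thallium influx through GIRK channels coupled to M4 in HEK293 cells with BTC-AM dye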
# Summary of the method: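 System: HEK293 cells with M4 receptor and GIRK channels | Incubation: Cells overnight at 37 °C, BTC-AM loading 1 h, reads 2 min total | Technique: Kinetic BTC-AM fluorescence sampled at 1 Hz, 10 s pre-addition baseline | Measure: Post-addition slope, 15–24 s, of baseline-normalized fluorescence | Control set: Carbachol positive, DMSO negative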
# [7] = blockers of RIG-like receptor reporter activation – cell-based, Sendai virus stimulus, luciferase, 10K MLSCN set, TLR/RLR signaling modifier project, primary screen (AID 602276;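 active means inhibition at or above 50% at 10 µM; inactive means inhibition below 50%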;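 further: firefly luciferase from ISG56 promoter only with Renilla not read in this screen; 0% = Sendai virus plus DMSO and 100% = medium plus DMSO without virus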); details: HEK293 RL24 IRF3 luciferase reporter, at 10 µM, stronger effect = higher value
# [8] = TLR3 IRF3 reporter activation blockers – cell-based, poly I:C stimulus, luciferase, 10K MLSCN set, primary screen (AID 602277;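 active means inhibition of the reporter signal at or above 50%; inactive means inhibition below 50%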); details: HEK293-TLR3 RL24 IRF3 luciferase reporter, at 10 µM, stronger effect = higher value
# Chain of Voltage-gated potassium channel subunit beta-2 (Rattus norvegicus) (P62483 whole entry, looked up): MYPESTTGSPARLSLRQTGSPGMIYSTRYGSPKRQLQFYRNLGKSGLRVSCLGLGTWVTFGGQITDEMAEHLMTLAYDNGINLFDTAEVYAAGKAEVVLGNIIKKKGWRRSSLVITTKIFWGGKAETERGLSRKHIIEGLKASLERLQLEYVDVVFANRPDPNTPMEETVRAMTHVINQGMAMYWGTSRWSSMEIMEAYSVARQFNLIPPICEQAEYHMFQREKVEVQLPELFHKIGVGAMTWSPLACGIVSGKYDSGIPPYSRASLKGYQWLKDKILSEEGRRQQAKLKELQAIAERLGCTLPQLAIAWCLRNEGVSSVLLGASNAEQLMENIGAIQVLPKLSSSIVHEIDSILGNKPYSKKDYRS
# Chain of Muscarinic acetylcholine receptor M4 (Homo sapiens) (P08173 whole entry, looked up): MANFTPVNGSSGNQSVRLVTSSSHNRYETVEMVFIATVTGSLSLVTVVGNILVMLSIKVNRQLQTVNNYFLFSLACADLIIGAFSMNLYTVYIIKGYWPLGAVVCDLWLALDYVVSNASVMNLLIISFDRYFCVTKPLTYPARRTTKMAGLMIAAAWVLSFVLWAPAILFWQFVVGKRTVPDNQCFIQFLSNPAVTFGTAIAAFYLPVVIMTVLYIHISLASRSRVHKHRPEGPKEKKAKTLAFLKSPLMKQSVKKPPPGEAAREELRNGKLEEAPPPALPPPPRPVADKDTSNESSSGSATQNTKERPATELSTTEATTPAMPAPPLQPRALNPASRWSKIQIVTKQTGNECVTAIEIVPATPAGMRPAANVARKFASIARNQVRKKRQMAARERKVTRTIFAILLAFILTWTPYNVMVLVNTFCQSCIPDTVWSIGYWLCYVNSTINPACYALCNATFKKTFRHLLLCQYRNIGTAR
SMILES,cell count [1],inhibition [1],inhibition of aggregation [2],nuclei count [2] [%],inhibition [3],nuclei count [3] [%],fluorescence slope [4],NADPH fluorescence slope [5],fluorescence slope [6],inhibition [7],inhibition [8]
COc1cccc(C2=NOC(C(=O)Nc3ccc(C(C)=O)cc3)C2)c1 (stereo not drawn),808,-16.3% (inactive),-6.4% (inactive),107,-49.8% (inactive),80,-0.583 (inactive),2.1e-05 (inactive),0.00535 (inactive),-34.2% (inactive),-61.5% (inactive)
Cc1ccc(CCNC(=O)C2CCN(S(=O)(=O)c3cccc4nsnc34)CC2)cc1,644,5.2% (inactive),-9.1% (inactive),96.4,-129% (inactive),158,-0.461 (inactive),0.000103 (inactive),0.00736 (inactive),0.47% (inactive),-16.3% (inactive)
CCNC(=O)COc1ccc(Br)cc1Cl,302,0% (inactive),-7.5% (inactive),93.8,0.5% (inactive),109,-0.547 (inactive),2.4e-05 (inactive),0.00609 (inactive),-12.6% (inactive),-57.4% (inactive)
COC(=O)c1ccccc1S(=O)(=O)N(Cc1cc2cc3c(cc2[nH]c1=O)OCO3)C1CCCCC1,532,-3.6% (inactive),-4.8% (inactive),134,-71.1% (inactive),161,-0.487 (inactive),-9.9e-05 (inactive),0.00583 (inactive),-3.7% (inactive),-14.5% (inactive)
C=C(C)Cn1c(SCC)nc2ccccc2c1=O,399,-5% (inactive),13.5% (inactive),98.7,-26.7% (inactive),94.5,-0.454 (inactive),-0.000357 (inactive),0.0055 (inactive),9.69% (inactive),22.7% (inactive)
Cc1c(Br)c(C(F)(F)F)nn1CC(=O)NCCN1CCOCC1,412,1.6% (inactive),0.2% (inactive),86.5,-39.7% (inactive),114,-0.553 (inactive),-5.2e-05 (inactive),0.00496 (inactive),1.54% (inactive),21.8% (inactive)
CCCCNC(=O)OC(C)CNC(=O)Oc1cccc(C)c1 (stereo not drawn),482,7.6% (inactive),13.4% (inactive),92.7,41.7% (inactive),74.5,-0.471 (inactive),-2.9e-05 (inactive),0.00498 (inactive),22.3% (inactive),15.6% (inactive)
CCCc1nc2ccccc2c2nc(N)nn12,435,7.7% (inactive),13.1% (inactive),82.1,21.4% (inactive),101,-0.458 (inactive),3.4e-05 (inactive),0.00513 (inactive),13.7% (inactive),12.1% (inactive)
Cc1cc(C)nc(SCc2nnc(SCc3ccccc3Cl)o2)n1,428,-8.3% (inactive),16.9% (inactive),110,-33.4% (inactive),98.3,-0.468 (inactive),-0.000278 (inactive),0.00428 (inactive),6.47% (inactive),0.418% (inactive)
COC(=O)CN(c1ccc(F)cc1)S(=O)(=O)c1ccccc1,329,1.8% (inactive),-0.2% (inactive),86.5,-92.2% (inactive),95.6,-0.527 (inactive),-0.000183 (inactive),0.00367 (inactive),6.05% (inactive),-8.76% (inactive)
Cc1cc(C)c2c(=O)[nH]c(=O)n(Cc3ccccc3)c2n1,303,20% (inactive),-9.7% (inactive),114,0.6% (inactive),103,-0.53 (inactive),2.6e-05 (inactive),0.00637 (inactive),16.5% (inactive),27.4% (inactive)
O=C(CN1CCCN(S(=O)(=O)c2ccc(Br)cc2)CC1)Nc1ccc2cn[nH]c2c1,432,-1.3% (inactive),11% (inactive),103,-23.3% (inactive),134,-0.517 (inactive),-0.000173 (inactive),0.00424 (inactive),-14.5% (inactive),2.45% (inactive)
C=C(C)c1cccc(C(C)(C)NC(=O)Nc2ncccn2)c1,472,-4.3% (inactive),1.6% (inactive),106,-0.4% (inactive),99.6,-0.601 (inactive),-1.1e-05 (inactive),0.00622 (inactive),-42.4% (inactive),98.6% (active)
Cc1cccc2cc(C#N)c(NCCNC(=O)NC3CCCCC3)nc12,463,-5.1% (inactive),-41% (inactive),85.8,-40.3% (inactive),176,-0.471 (inactive),-0.000184 (inactive),0.00443 (inactive),-2.87% (inactive),1.15% (inactive)
Cc1nc2ccccc2c(=O)n1NC(=O)c1c(O)c2c(n(CC(C)C)c1=O)CCCC2,439,4% (inactive),9.9% (inactive),76.7,21.1% (inactive),101,-0.558 (inactive),-5e-05 (inactive),0.00523 (inactive),18.5% (inactive),13.4% (inactive)
Cc1cc2c(c(=O)n1CCN(C)C)C(c1ccncc1)C(C#N)=C(N)O2 (stereo not drawn),552,7.7% (inactive),5% (inactive),102,-74% (inactive),155,-0.484 (inactive),-1.3e-05 (inactive),0.00498 (inactive),5.86% (inactive),8.13% (inactive)
COCCN(CC(=O)NC1CCCCC1)C(=O)CSc1nc2ccccc2o1,666,12.1% (inactive),3.4% (inactive),105,-28.2% (inactive),120,-0.469 (inactive),2.1e-05 (inactive),0.00558 (inactive),2.87% (inactive),18.7% (inactive)
COc1ccc(CCNS(=O)(=O)c2ccc3c(c2)CCN3C(=O)CCC(=O)O)cc1OC,620,-6.5% (inactive),0.9% (inactive),125,-14.5% (inactive),121,-0.553 (inactive),7.1e-06 (inactive),0.00473 (inactive),12.6% (inactive),21.5% (inactive)
COCCNC(=O)C(C)OC(=O)c1nsc(Cl)c1Cl (stereo not drawn),551,-8.3% (inactive),0.5% (inactive),101,-45.1% (inactive),115,-0.317 (inactive),1e-05 (inactive),0.00545 (inactive),-6.04% (inactive),-22% (inactive)
CCn1ncc(C2=NOC(C(=O)N3CCC(C(N)=O)CC3)C2)c1C (stereo not drawn),846,-7.8% (inactive),-19.8% (inactive),105,-117% (inactive),109,-0.47 (inactive),3.7e-05 (inactive),0.00576 (inactive),-11.4% (inactive),-7.82% (inactive)
COc1ccc(-c2coc3c(CN4CCCCC4)c(O)c(CN4CCCCC4)c(O)c3c2=O)cc1,367,-17% (inactive),8.6% (inactive),85.4,-63.6% (inactive),103,-0.566 (inactive),-2.2e-05 (inactive),0.00504 (inactive),5.54% (inactive),32.3% (inactive)
Cn1nnnc1SCC(=O)Nc1ccccc1C(=O)NCc1ccccc1,368,7.2% (inactive),0.2% (inactive),98.6,-74.8% (inactive),124,-0.275 (inactive),-2.2e-05 (inactive),0.00734 (inactive),-6.6% (inactive),-17.1% (inactive)
CCc1cccc(NS(=O)(=O)c2c(C)n[nH]c2C)c1,679,-8.8% (inactive),-12.8% (inactive),124,-135% (inactive),111,-0.465 (inactive),-1.4e-05 (inactive),0.00614 (inactive),4.66% (inactive),19.7% (inactive)
Cc1noc(C)c1S(=O)(=O)N1CCC(C(=O)Nc2ccccn2)CC1,281,-5.2% (inactive),-0.6% (inactive),96.1,-46% (inactive),128,-0.404 (inactive),3.5e-05 (inactive),0.00606 (inactive),13.8% (inactive),21.1% (inactive)
O=C1CN=C(Nc2cccc(C(F)(F)F)c2)N1C1CCCC1,421,4.8% (inactive),-11% (inactive),107,-375% (inactive),149,-0.436 (inactive),-0.000109 (inactive),0.00643 (inactive),-11.3% (inactive),-11.6% (inactive)
COc1ccc2cnn(-c3ccccc3)c(=O)c2c1OC,342,-1.2% (inactive),-8.5% (inactive),107,35.5% (inactive),109,-0.549 (inactive),-7.6e-05 (inactive),0.00377 (inactive),-4.11% (inactive),-25.4% (inactive)
Cc1ccc(NC(=O)C2CCCNC2=O)nc1 (stereo not drawn),265,-2.2% (inactive),5.8% (inactive),86.6,-48.5% (inactive),82.2,-0.448 (inactive),-4.9e-05 (inactive),0.00534 (inactive),2.07% (inactive),-1.11% (inactive)
COCCN1C(=O)C(=O)/C(=C(/O)c2cccc(OC)c2)C1c1ccncc1 (stereo not drawn),272,22.2% (inactive),17.9% (inactive),95.1,54.5% (inactive),92.1,-0.578 (inactive),-8.8e-06 (inactive),0.00539 (inactive),13.1% (inactive),15.1% (inactive)
